{"source": "ChEMBL document CHEMBL3580634", "about": "“Discovery of a high affinity and selective pyridine analog as a potential positron emission tomography imaging agent for cannabinoid type 2 receptor” (J Med Chem, 2015)", "key": {"[1]": {"biological_target": "Cannabinoid receptor 2 (Mus musculus, UniProt P47936)", "sequence (P47936 whole entry)": "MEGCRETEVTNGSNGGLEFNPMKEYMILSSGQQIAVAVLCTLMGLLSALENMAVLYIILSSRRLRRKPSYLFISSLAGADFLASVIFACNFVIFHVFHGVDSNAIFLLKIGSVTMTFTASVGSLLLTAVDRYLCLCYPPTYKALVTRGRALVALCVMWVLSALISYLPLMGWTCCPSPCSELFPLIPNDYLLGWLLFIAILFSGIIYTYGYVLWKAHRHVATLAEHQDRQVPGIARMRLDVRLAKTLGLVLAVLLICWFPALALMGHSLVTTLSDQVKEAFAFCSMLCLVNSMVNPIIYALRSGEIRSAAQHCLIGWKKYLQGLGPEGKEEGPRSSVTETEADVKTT", "experiment": "Displacement of [3H]CP-55,940 from mouse CB2 receptor expressed in CHO cell membranes", "procedure,_shortened": "(§1)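 Membranes from CHO cells expressing human or murine CB2 were incubated with [3H]CP-55,940 in 50 mM Tris, 5 mM MgCl2, 2.5 mM EGTA, 0.1% fatty-acid-free BSA, pH 7.4, 1 h at 30 °C with shaking. Reaction stopped by filtration through PEI-coated GF/B. Ki from nonlinear regression using saturation-derived Kd. Ten concentrations in triplicate.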"}, "[2]": {"biological_target": "Cannabinoid receptor 1 (Homo sapiens, UniProt P21554)", "sequence (P21554 whole entry, looked up)": "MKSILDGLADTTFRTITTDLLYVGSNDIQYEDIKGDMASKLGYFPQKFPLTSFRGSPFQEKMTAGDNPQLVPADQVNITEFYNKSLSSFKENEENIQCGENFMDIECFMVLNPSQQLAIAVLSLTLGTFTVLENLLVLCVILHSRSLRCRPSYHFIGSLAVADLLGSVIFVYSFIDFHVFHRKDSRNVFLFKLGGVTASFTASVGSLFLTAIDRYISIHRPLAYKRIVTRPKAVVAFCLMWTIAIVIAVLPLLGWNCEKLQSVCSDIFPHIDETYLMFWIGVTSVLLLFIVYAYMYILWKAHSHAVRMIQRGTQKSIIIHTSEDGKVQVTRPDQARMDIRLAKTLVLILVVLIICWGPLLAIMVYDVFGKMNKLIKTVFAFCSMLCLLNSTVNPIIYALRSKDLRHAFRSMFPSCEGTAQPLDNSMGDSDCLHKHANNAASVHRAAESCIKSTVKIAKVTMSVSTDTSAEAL", "experiment": "Activity at human CB1 receptor expressed in CHO cells assessed as cAMP accumulation incubated for 30 mins by time-resolved FRET assay", "format": "functional, cell-based", "procedure,_shortened": "(§2)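 CHO cells expressing human CB1 or CB2 were seeded 1 day before in DMEM/HT supplement/10% FCS. Medium was replaced with Krebs Ringer bicarbonate buffer containing 1 mM IBMX, 30 min at 30 °C, then compound added for 30 min at 30 °C. cAMP was read by time-resolved FRET (cAMP-Nano-TRF kit) against a standard curve from 10 μM to 0.13 nM. Ten concentrations in triplicate, single experiment.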"}, "[3]": {"experiment": "Lipophilicity, log D of the compound in n-octanol/phosphate buffer pH 7.4 by shake flask method", "format": "physicochemical"}, "[4]": {"biological_target": "T1, Cannabinoid receptor 2 (Homo sapiens, UniProt P34972)", "T1 sequence (P34972 whole entry)": "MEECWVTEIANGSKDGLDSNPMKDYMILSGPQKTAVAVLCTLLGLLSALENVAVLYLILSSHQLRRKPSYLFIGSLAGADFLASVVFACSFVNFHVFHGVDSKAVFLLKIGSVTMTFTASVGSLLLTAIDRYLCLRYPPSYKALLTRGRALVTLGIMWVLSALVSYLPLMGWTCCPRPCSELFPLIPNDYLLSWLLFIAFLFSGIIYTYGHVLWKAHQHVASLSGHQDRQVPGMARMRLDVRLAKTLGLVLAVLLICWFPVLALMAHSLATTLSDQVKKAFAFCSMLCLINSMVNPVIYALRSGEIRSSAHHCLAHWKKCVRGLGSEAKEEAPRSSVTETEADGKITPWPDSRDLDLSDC", "experiment": "Displacement of [3H]CP-55,940 from human CB2 receptor expressed in CHO cell membranes", "procedure,_shortened": "as §1"}, "[5]": {"biological_target": "T1, Cannabinoid receptor 2", "experiment": "Activity at human CB2 receptor expressed in CHO cells assessed as cAMP accumulation incubated for 30 mins by time-resolved FRET assay", "format": "functional, cell-based", "procedure,_shortened": "as §2"}, "[6]": {"biological_target": "T1, Cannabinoid receptor 2", "experiment": "Binding affinity to human CB2 receptor", "procedure,_shortened": "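Competition binding with [³H]CP-55,940 on membranes from CHO cells expressing human CB2. Buffer: 50 mM Tris, 5 mM MgCl₂, 2.5 mM EGTA, 0.1% fatty-acid-free BSA, pH 7.4. Incubated 1 h at 30 °C with shaking, then rapid filtration through 0.5% polyethylenimine-coated filters. Ki from nonlinear regression, using Kd from saturation experiments. Single experiment, triplicates, 10 concentrations.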"}, "[7]": {"experiment": "Ratio of drug level in brain to plasma in ip dosed rat", "format": "ADME, organism-based", "settings": "read-out: BPR; call rule not given here"}, "[8]": {"experiment": "Drug level in brain of ip dosed rat after 1 hr", "format": "ADME, organism-based", "settings": "read-out: Drug uptake"}, "[9]": {"test_system": "CHO", "experiment": "Selectivity index, ratio of EC50 for human CB1 receptor expressed in CHO cells to EC50 for human CB2 receptor expressed in CHO cells", "format": "cell-based"}, "[10]": {"experiment": "Substrate activity at P-gp (unknown origin)", "format": "ADME", "settings": "human"}}, "note": "pEC50, pKi: −log10 of the molar value.", "data": [{"smiles": "CCC(CC)(NC(=O)c1ccc(N2CC(OC)C2)c(OCC2CC2)n1)C(=O)NCCF", "values": [{"measurement": "pKi", "setting": "[1]", "result": 6.38}, {"measurement": "pEC50", "setting": "[2]", "result": "< 5.00"}, {"measurement": "logD", "setting": "[3]", "result": 3.43}, {"measurement": "pKi", "setting": "[4]", "result": 6.04}, {"measurement": "pEC50", "setting": "[5]", "result": 6.55}]}, {"smiles": "COC1CN(c2ccc(C(=O)NC(C)(C)Cc3nnc(-c4ccc(F)cc4)o3)nc2OCC2CC2)C1", "values": [{"measurement": "pKi", "setting": "[1]", "result": 6.30}, {"measurement": "pEC50", "setting": "[2]", "result": "< 5.00"}, {"measurement": "pKi", "setting": "[4]", "result": 6.33}, {"measurement": "pEC50", "setting": "[5]", "result": 5.74}]}, {"smiles": "CC(C)(NC(=O)c1ccc(N2CC(F)(F)C2)c(OCC2CC2)n1)c1nnc(C2CC2)o1", "values": [{"measurement": "pKi", "setting": "[1]", "result": "< 5.00"}, {"measurement": "pEC50", "setting": "[2]", "result": "< 5.00"}, {"measurement": "pKi", "setting": "[4]", "result": "< 5.00"}, {"measurement": "pEC50", "setting": "[5]", "result": "< 5.00"}]}, {"smiles": "COc1ccc2c(c1)c(CCN1CCOCC1)c(C)n2C(=O)c1cccc(Cl)c1Cl", "values": [{"measurement": "pKi", "setting": "[6]", "result": 8.41}, {"measurement": "Kp", "setting": "[7]", "result": 5}, {"measurement": "concentration at 1 h", "setting": "[8]", "result": "> 100", "unit": "nM"}]}, {"smiles": "CCOC(=O)C(CC)(CC)NC(=O)c1ccc(C2CCCC2)c(OCC2CC2)n1", "values": [{"measurement": "pKi", "setting": "[1]", "result": 7.41}, {"measurement": "pEC50", "setting": "[2]", "result": "< 5.00"}, {"measurement": "pKi", "setting": "[4]", "result": 7.79}, {"measurement": "pEC50", "setting": "[5]", "result": 8.54}]}, {"smiles": "CCC(CC)(NC(=O)c1ccc(N2CC(OC)C2)c(OCC2CC2)n1)C(=O)N1CC(F)C1", "values": [{"measurement": "Ratio EC50", "setting": "[9]", "result": "> 1000"}, {"measurement": "pKi", "setting": "[1]", "result": 8.16}, {"measurement": "pEC50", "setting": "[2]", "result": "< 5.00"}, {"measurement": "logD", "setting": "[3]", "result": 3.25}, {"measurement": "Activity", "setting": "[10]", "result": "Active"}, {"measurement": "pKi", "setting": "[4]", "result": 7.74}, {"measurement": "pEC50", "setting": "[5]", "result": 8.36}]}, {"smiles": "COCCOCC(C)(C)c1cc(NC(=O)c2ccc(C3CCCC3)c(OCC3CC3)n2)on1", "values": [{"measurement": "pKi", "setting": "[1]", "result": 7.90}, {"measurement": "pEC50", "setting": "[2]", "result": "< 5.00"}, {"measurement": "pKi", "setting": "[4]", "result": 6.53}]}, {"smiles": "CC(C)(Cc1nnc(-c2ccc(F)cc2)o1)NC(=O)c1ccc(N2CC(F)(F)C2)c(OCC2CC2)n1", "values": [{"measurement": "pKi", "setting": "[1]", "result": 5.98}, {"measurement": "pEC50", "setting": "[2]", "result": "< 5.00"}, {"measurement": "pKi", "setting": "[4]", "result": 5.52}]}, {"smiles": "COC1CN(c2ccc(C(=O)NC(C)(C)Cc3nnc(C4CCC4)o3)nc2OCC2CC2)C1", "values": [{"measurement": "pEC50", "setting": "[2]", "result": "< 5.00"}, {"measurement": "logD", "setting": "[3]", "result": 3.37}, {"measurement": "pEC50", "setting": "[5]", "result": 5.40}]}, {"smiles": "COC1CN(c2ccc(C(=O)NCC3(O)CCCCC3)nc2OCC2CC2)C1", "values": [{"measurement": "pKi", "setting": "[1]", "result": 5.65}, {"measurement": "pEC50", "setting": "[2]", "result": "< 5.00"}, {"measurement": "pKi", "setting": "[4]", "result": 5.54}]}]}
